{"source": "ChEMBL document CHEMBL1811802", "about": "“Synthesis and significant cytostatic activity of 7-hetaryl-7-deazaadenosines” (J Med Chem, 2011)", "key": {"CCRF-CEM [1]": {"test_system": "CCRF-CEM", "test": "Inhibition of RNA synthesis in human CCRF-CEM cells assessed as BrU incorporation at 1 to 5 times GI50 after 1 hr by FACS analysis", "type": "functional, cell-based", "outline": "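CCRF-CEM cultured as for cell cycle (1× or 5× GIC50), pulsed with 1 mM 5-bromouridine 30 min. Paraformaldehyde/NP-40 fixation, anti-BrdU antibody cross-reacting with BrU, FITC secondary, propidium iodide/RNase counterstain, flow cytometry at 488 nm.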"}, "[2]": {"test": "Cytotoxicity against human U87MG cells after 3 days by MTT assay", "type": "functional, cell-based, U-87MG ATCC", "settings": "U-87 MG, 72 h"}, "DU-145 [3]": {"test_system": "DU-145", "test": "Metabolic stability in human DU145 cells assessed as sodium ((2R,3S,4R,5R)-5-(4-amino-7H-pyrrolo[2,3-d]pyrimidin-7-yl)-3,4-dihydroxytetrahydrofuran-2-yl)methyl hydrogenphosphate-NMP formation per million of cells at 10 uM after 24 hrs by LC/MS/MS analysis", "type": "ADME, cell-based", "settings": "du-145, 24 h", "outline": "(§1)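 Du145 seeded at 60% confluence in MEM/10% FBS; next day exposed to 10 μM compound for 6 or 24 h. Cells trypsinized, extracted in 70% MeOH, dried, resuspended in 1 mM ammonium phosphate pH 8.5. Nucleoside, NMP and NTP quantified by ion-pairing (dimethylhexylamine) LC/MS/MS against untreated-cell-extract standard curves; pmol per million cells.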"}, "DU-145 [4]": {"test_system": "DU-145", "test": "Metabolic stability in human DU145 cells assessed as nucleoside formation per million of cells at 10 uM after 24 hrs by LC/MS/MS analysis", "type": "ADME, cell-based", "settings": "du-145, 24 h", "outline": "as §1"}, "HeLa": {"test_system": "HeLa", "test": "Cytotoxicity against human HeLa cells after 3 days by MTT assay", "type": "functional, cell-based", "settings": "72 h"}, "CCRF-CEM [5]": {"test_system": "CCRF-CEM", "test": "Cytotoxicity against human CCRF-CEM cells after 3 days by XTT assay", "type": "functional, cell-based", "settings": "72 h", "outline": "(§2)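 Suspension-grown cell lines, 3-day compound incubation; viability read by XTT metabolic assay; IC50 averaged from four independent experiments.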"}, "HCT-116 [6]": {"test_system": "HCT-116", "test": "Cytotoxicity against human HCT116 cells after 3 days by MTT assay", "type": "functional, cell-based", "settings": "HCT-116, 72 h"}, "HCT-116 [7]": {"test_system": "HCT-116", "test": "Cytostatic activity against human HCT116 cells after 5 days by SRB assay", "type": "functional", "settings": "HCT-116, 120 h", "outline": "(§3)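 Cells seeded per line density, overnight at 37 °C; day-zero plate TCA-fixed. 5-fold serial dilutions added, 5-day incubation; TCA fixation, 0.057% SRB in 1% acetic acid 30 min, dye dissolved in 10 mM Tris pH 10.5, A500. Growth relative to day-zero and untreated; GIC50 from sigmoidal dose–response fit; mean of two independent experiments.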"}, "PC-3 [8]": {"test_system": "PC-3", "test": "Cytostatic activity against human PC3 cells after 5 days by SRB assay", "type": "functional", "settings": "PC-3, 120 h", "outline": "as §3"}, "HL-60": {"test_system": "HL-60", "test": "Cytotoxicity against human HL60 cells after 3 days by XTT assay", "type": "functional, cell-based", "settings": "HL-60, 72 h", "outline": "as §2"}, "[9]": {"test": "Cytotoxicity against human HeLaS3 cells after 3 days by XTT assay", "type": "functional, cell-based", "settings": "HeLa S3, 72 h", "outline": "as §2"}, "DU-145 [10]": {"test_system": "DU-145", "test": "Metabolic stability in human DU145 cells assessed as sodium ((2R,3S,4R,5R)-5-(4-amino-7H-pyrrolo[2,3-d]pyrimidin-7-yl)-3,4-dihydroxytetrahydrofuran-2-yl)methyl hydrogentriphosphate-NTP formation per million of cells at 10 uM after 24 hrs by LC/MS/MS analysis", "type": "ADME, cell-based", "settings": "du-145, 24 h", "outline": "as §1"}, "K562": {"test_system": "K562", "test": "Cytotoxicity against human paclitaxel resistant K562 cells after 3 days by MTT assay", "type": "functional, cell-based", "settings": "K562, 72 h"}, "CCRF-CEM [11]": {"test_system": "CCRF-CEM", "test": "Inhibition of DNA synthesis in human CCRF-CEM cells assessed as BrdU incorporation at 1 to 5 times GI50 after 1 hr by FACS analysis", "type": "functional, cell-based", "settings": "in the assay text read “at 5 times GI50 after longer incubation” for “at 1 to 5 times GI50 after 1 hr”", "outline": "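CCRF-CEM cultured as for cell cycle (1× or 5× GIC50), pulsed with 10 μM BrdU for 30 min before harvest. Ethanol-fixed, DNA denatured in 2 M HCl, anti-BrdU then FITC secondary antibody, propidium iodide/RNase counterstain, flow cytometry at 488 nm.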"}, "DU-145 [12]": {"test_system": "DU-145", "test": "Metabolic stability in human DU145 cells assessed as sodium ((2R,3S,4R,5R)-5-(4-amino-7H-pyrrolo[2,3-d]pyrimidin-7-yl)-3,4-dihydroxytetrahydrofuran-2-yl)methyl hydrogenphosphate-NMP formation per million of cells at 10 uM after 6 hrs by LC/MS/MS analysis", "type": "ADME, cell-based", "settings": "du-145, 6 h", "outline": "as §1"}, "CCRF-CEM [13]": {"test_system": "CCRF-CEM", "test": "Cell cycle arrest in human CCRF-CEM cells assessed as accumulation at G2/M phase at 5 time GI50 using propidium iodide staining by flow cytometry", "type": "functional, cell-based", "outline": "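CCRF-CEM seeded at 5 × 10^5 cells/ml, grown in RPMI 1640 with 10% FCS at 37 °C with 1× or 5× GIC50 of compound; vehicle controls harvested at same times. Cells ethanol-fixed, RNase-treated, stained with propidium iodide, flow cytometry at 488 nm; cell cycle phases scored.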"}, "SK-N-AS": {"test_system": "SK-N-AS", "test": "Cytotoxicity against human SK-N-AS cells after 3 days by MTT assay", "type": "functional, cell-based", "settings": "72 h"}, "BV-173": {"test_system": "BV-173", "test": "Cytotoxicity against human BV173 cells after 3 days by MTT assay", "type": "functional, cell-based", "settings": "BV-173, 72 h"}, "CT26": {"test_system": "CT26", "test": "Cytotoxicity against mouse CT26 cells after 3 days by MTT assay", "type": "functional, cell-based", "settings": "CT26, 72 h"}, "[14]": {"test": "Antitumor activity against mouse P388D1 cells xenografted in DBA/2 mouse assessed as increase of mean survival days at 75 mg/kg, ip qd administered as 2 cycles on day 1 to 3 and day 8 to 10", "type": "functional", "settings": "route intraperitoneal", "outline": "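P388D1 mouse leukemia cells, grown in RPMI with 10% FBS, were implanted ip at 10^5 cells per mouse on day 0 into female DBA/2 mice (18–22 g, SPF) and randomized 10 per group. Dosing was once daily ip in 50% PEG400/deionized water (pH 7.0) on days 1–3 and 8–10, with vehicle for controls. Deaths were recorded daily, and MST and %ILS were calculated.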"}, "EL4": {"test_system": "EL4", "test": "Cytotoxicity against mouse EL4 cells after 3 days by MTT assay", "type": "functional, cell-based", "settings": "EL4, 72 h"}, "C6": {"test_system": "C6", "test": "Cytotoxicity against rat C6 cells after 3 days by MTT assay", "type": "functional, cell-based", "settings": "C6, 72 h"}, "SK-MEL-2": {"test_system": "SK-MEL-2", "test": "Cytotoxicity against human SK-MEL-2 cells after 3 days by MTT assay", "type": "functional, cell-based", "settings": "SK-MEL-2, 72 h"}, "BJ": {"test_system": "BJ", "test": "Cytotoxicity against human BJ cells after 3 days by MTT assay", "type": "cell-based", "settings": "72 h"}, "[15]": {"test": "Antitumor activity against mouse P388D1 cells xenografted in DBA/2 mouse assessed as increase of lifespan at 35 mg/kg, ip qd administered as 2 cycles on day 1 to 3 and day 8 to 10", "settings": "route intraperitoneal"}, "BT-549": {"test_system": "BT-549", "test": "Cytotoxicity against human BT549 cells after 3 days by MTT assay", "type": "functional, cell-based", "settings": "BT-549, 72 h"}, "PC-3 [16]": {"test_system": "PC-3", "test": "Cytotoxicity against human PC3 cells after 3 days by MTT assay", "type": "functional, cell-based", "settings": "PC-3, 72 h"}, "SK-OV-3": {"test_system": "SK-OV-3", "test": "Cytotoxicity against human SKOV3 cells after 3 days by MTT assay", "type": "functional, cell-based", "settings": "SK-OV-3, 72 h"}, "Adenosine kinase": {"target": "Adenosine kinase (Homo sapiens, UniProt P55263)", "sequence (P55263 whole entry)": "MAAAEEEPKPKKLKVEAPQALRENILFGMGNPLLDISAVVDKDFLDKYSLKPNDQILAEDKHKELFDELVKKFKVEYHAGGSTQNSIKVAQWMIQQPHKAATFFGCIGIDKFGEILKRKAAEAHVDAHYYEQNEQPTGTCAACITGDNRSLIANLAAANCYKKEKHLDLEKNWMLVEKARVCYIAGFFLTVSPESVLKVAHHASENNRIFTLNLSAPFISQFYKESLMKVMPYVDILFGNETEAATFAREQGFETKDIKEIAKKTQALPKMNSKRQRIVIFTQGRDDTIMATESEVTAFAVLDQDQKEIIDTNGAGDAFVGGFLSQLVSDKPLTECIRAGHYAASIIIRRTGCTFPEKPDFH", "test": "Inhibition of human ADK using [3H]-adenosine by scintillation counting"}}, "note": "pIC50: −log10 of the molar value. Activity calls are given as the source filed them. The rule behind the calls is not given here."}
{"smiles": "Nc1ncnc2c1c(-c1cccs1)cn2[C@@H]1O[C@H](CO)[C@@H](O)[C@H]1O", "values": [{"measurement": "inhibition", "setting": "CCRF-CEM [1]", "result": "Active"}, {"measurement": "pIC50", "setting": "[2]", "result": "< 5.00"}, {"measurement": "Stability", "setting": "DU-145 [3]", "result": 64, "unit": "pmol"}, {"measurement": "Stability", "setting": "DU-145 [4]", "result": 30.4, "unit": "pmol"}, {"measurement": "pIC50", "setting": "HeLa", "result": 7.48}, {"measurement": "pIC50", "setting": "CCRF-CEM [5]", "result": 7.30}, {"measurement": "pIC50", "setting": "HCT-116 [6]", "result": 7.22}, {"measurement": "GI50", "setting": "HCT-116 [7]", "result": 2.6, "unit": "nM"}, {"measurement": "GI50", "setting": "PC-3 [8]", "result": 1620, "unit": "nM"}, {"measurement": "pIC50", "setting": "HL-60", "result": 6.02}, {"measurement": "pIC50", "setting": "[9]", "result": 7.70}, {"measurement": "Stability", "setting": "DU-145 [10]", "result": 1.96, "unit": "pmol"}, {"measurement": "pIC50", "setting": "K562", "result": 7.33}, {"measurement": "inhibition", "setting": "CCRF-CEM [11]", "result": "Active"}, {"measurement": "Stability", "setting": "DU-145 [12]", "result": 5.04, "unit": "pmol"}, {"measurement": "Activity", "setting": "CCRF-CEM [13]", "result": "Active"}, {"measurement": "pIC50", "setting": "SK-N-AS", "result": "< 5.00"}, {"measurement": "pIC50", "setting": "BV-173", "result": 6.98}, {"measurement": "pIC50", "setting": "CT26", "result": 6.91}, {"measurement": "MSD", "setting": "[14]", "result": 15.1, "unit": "days"}, {"measurement": "pIC50", "setting": "EL4", "result": 5.03}, {"measurement": "pIC50", "setting": "C6", "result": 5.34}, {"measurement": "pIC50", "setting": "SK-MEL-2", "result": 5.70}, {"measurement": "pIC50", "setting": "BJ", "result": 5.01}, {"measurement": "Activity", "setting": "[15]", "result": 28, "unit": "%"}, {"measurement": "pIC50", "setting": "BT-549", "result": 6.92}, {"measurement": "pIC50", "setting": "PC-3 [16]", "result": 5.06}, {"measurement": "pIC50", "setting": "SK-OV-3", "result": "< 5.00"}, {"measurement": "pIC50", "setting": "Adenosine kinase", "result": "< 5.30"}]}
